For data set [1], the target named is 5-hydroxytryptamine receptor 4 (Cavia porcellus, UniProt O70528). As to the kind of experiment: Inhibition of 5-HT-evoked 5-HT4 receptor-mediated contractions in the guinea pig distal colon longitudinal muscle myenteric plexus (LMMP). It counts as functional.
For data set [2], the target named is 5-hydroxytryptamine receptor 1E (Homo sapiens, UniProt P28566). As to the kind of experiment: Tested for binding affinity towards cloned human 5-hydroxytryptamine 1E receptor using [3H]5-HT as radioligand. The method in brief:
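Radioligand binding on the cloned human 5-HT1E receptor, labelled with [³H]-5-HT.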

In data set [3] the target is T1, 5-hydroxytryptamine receptor 1A (Mus musculus, UniProt Q64264).
T1 sequence (Q64264 whole entry): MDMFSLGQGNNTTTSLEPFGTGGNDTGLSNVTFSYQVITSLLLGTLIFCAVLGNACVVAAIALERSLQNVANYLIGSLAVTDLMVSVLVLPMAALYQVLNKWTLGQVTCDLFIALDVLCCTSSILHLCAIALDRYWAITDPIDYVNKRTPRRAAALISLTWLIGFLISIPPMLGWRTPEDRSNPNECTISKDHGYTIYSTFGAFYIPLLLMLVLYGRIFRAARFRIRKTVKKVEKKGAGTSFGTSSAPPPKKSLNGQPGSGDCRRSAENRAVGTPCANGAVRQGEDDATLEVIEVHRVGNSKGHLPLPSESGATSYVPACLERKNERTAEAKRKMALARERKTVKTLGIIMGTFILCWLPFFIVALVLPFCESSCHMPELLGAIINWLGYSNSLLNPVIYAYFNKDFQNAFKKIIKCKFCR
As to the kind of experiment: Tested against 5-hydroxytryptamine 1A receptor.

Data set [4] deals with 5-hydroxytryptamine receptor 2A (Homo sapiens, UniProt P28223). As to the kind of experiment: Tested against 5-hydroxytryptamine 2A receptor.
Chain of 5-hydroxytryptamine receptor 2A (P28223 whole entry): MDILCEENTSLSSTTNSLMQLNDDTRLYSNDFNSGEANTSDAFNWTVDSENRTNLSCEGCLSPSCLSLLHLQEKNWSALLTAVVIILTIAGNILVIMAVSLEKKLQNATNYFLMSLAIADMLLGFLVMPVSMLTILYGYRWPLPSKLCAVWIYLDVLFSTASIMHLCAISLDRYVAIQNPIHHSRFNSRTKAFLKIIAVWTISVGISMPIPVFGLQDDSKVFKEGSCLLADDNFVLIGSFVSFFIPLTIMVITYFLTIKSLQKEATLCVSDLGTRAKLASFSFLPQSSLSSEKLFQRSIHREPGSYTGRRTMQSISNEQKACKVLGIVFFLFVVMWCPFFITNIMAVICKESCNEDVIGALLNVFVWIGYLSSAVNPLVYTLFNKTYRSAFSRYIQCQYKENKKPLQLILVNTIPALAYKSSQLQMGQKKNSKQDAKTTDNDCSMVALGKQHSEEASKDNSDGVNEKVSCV
Data set [5] concerns the target 5-hydroxytryptamine receptor 1D (Homo sapiens, UniProt P28221). As to the kind of experiment: Tested against 5-hydroxytryptamine 1D receptor.
Data set [6] has as its target Serotonin 3 (5-HT3) receptor. As to the kind of experiment: Tested against 5-hydroxytryptamine 3 receptor in experiment 1. It counts as protein-complex assay.
The target of data set [7] is Serotonin 3 (5-HT3) receptor. As to the kind of experiment: Tested against 5-hydroxytryptamine 3 receptor in experiment 2. It counts as protein-complex assay.
The target of data set [8] is T2, 5-hydroxytryptamine receptor 2C (Homo sapiens, UniProt P28335).
T2 sequence (P28335 whole entry): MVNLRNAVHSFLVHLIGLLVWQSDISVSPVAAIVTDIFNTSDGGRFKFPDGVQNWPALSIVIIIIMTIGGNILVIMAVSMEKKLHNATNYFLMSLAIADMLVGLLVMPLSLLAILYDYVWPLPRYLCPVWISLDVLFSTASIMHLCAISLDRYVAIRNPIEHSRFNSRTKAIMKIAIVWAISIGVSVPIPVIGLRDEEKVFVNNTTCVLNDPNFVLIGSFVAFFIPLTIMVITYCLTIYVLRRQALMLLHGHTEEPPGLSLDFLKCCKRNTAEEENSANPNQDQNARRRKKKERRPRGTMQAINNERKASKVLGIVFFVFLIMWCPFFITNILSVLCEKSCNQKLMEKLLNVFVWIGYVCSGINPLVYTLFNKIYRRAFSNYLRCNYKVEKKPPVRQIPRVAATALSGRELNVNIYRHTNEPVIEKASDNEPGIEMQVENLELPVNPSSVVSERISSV
As to the kind of experiment: Tested agains t5-hydroxytryptamine 2C receptor in experiment 1.

Data set [9] has as its target T2, 5-hydroxytryptamine receptor 2C. As to the kind of experiment: Tested against 5-hydroxytryptamine 2C receptor in experiment 2.
Data set [10] in a line: Partition coefficient (logP). It counts as physicochemical. As to conditions: octanol/water.
The nature of data set [11]: Concentration-dependent rightward shift of the 5-HT curve yielding an apparent pA2. It counts as ADME.
Data set [12] in a line: Acid dissociation constant was determined. It counts as ADME.
Data set [13] concerns the target T3, Alpha-2A adrenergic receptor (Homo sapiens, UniProt P08913).
T3 sequence (P08913 whole entry): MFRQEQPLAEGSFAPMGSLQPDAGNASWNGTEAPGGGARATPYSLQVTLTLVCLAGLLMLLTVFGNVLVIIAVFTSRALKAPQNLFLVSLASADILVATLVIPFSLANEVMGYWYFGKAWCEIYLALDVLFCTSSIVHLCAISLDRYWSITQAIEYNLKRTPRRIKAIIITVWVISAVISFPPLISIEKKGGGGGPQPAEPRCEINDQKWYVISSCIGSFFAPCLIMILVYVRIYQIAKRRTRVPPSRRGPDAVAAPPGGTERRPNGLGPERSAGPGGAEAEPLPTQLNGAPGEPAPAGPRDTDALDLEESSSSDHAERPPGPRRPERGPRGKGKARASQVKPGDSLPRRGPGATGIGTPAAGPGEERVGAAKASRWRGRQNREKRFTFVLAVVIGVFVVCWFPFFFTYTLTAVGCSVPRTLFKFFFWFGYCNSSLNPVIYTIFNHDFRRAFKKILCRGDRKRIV
As to the kind of experiment: Tested against adrenergic alpha-2 receptor.

Data set [14] has as its target T4, Alpha-1D adrenergic receptor (Rattus norvegicus, UniProt P23944).
T4 sequence (P23944 whole entry): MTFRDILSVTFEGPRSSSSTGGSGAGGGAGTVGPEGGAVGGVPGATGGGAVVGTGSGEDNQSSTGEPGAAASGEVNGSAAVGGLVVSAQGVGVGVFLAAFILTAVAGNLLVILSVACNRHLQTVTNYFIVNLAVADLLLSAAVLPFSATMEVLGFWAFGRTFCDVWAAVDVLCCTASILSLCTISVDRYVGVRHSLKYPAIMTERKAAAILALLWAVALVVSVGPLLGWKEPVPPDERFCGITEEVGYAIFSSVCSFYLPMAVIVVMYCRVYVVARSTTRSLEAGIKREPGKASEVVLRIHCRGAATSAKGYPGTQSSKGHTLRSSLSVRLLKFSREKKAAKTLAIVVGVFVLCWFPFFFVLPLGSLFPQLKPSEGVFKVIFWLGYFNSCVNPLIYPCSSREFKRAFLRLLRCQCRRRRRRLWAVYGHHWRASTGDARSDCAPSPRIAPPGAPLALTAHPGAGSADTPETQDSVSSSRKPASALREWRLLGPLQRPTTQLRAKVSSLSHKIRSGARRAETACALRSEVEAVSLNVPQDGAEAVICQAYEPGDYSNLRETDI
As to the kind of experiment: Tested against adrenergic alpha-1 receptor radiolabeled with [3H]7-methoxyprazosin. The method in brief:
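α1-Adrenoceptor binding, radiolabelled with [³H]-7-methoxyprazosin.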

Data set [15] has as its target Beta-2 adrenergic receptor (Homo sapiens, UniProt P07550). As to the kind of experiment: Tested against Beta-2 adrenergic receptor.
Another data set has as its target D(1A) dopamine receptor (Mus musculus, UniProt Q61616). As to the kind of experiment: Tested against dopamine receptor D1.
The next data set deals with D(3) dopamine receptor (Homo sapiens, UniProt P35462). As to the kind of experiment: Tested against dopamine receptor D3 using cloned human receptor expressed in CHO cells radiolabeled with [125I]iodosulpiride. It counts as cell-based. The method in brief:
(§1)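 Competition binding on cloned human D2 or D3 receptors expressed in CHO cells, radiolabelled with [¹²⁵I]iodosulpride.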

The next data set addresses D(2) dopamine receptor (Homo sapiens, UniProt P14416). As to the kind of experiment: Tested against dopamine receptor D2 using cloned human receptor expressed in CHO cells radiolabeled with [125I]iodosulpiride. It counts as cell-based. The method in brief:
as §1

Data set [16] has as its target Beta-1 adrenergic receptor (Homo sapiens, UniProt P08588). As to the kind of experiment: Tested against Beta-1 adrenergic receptor.

Chain of 5-hydroxytryptamine receptor 4 (O70528 whole entry): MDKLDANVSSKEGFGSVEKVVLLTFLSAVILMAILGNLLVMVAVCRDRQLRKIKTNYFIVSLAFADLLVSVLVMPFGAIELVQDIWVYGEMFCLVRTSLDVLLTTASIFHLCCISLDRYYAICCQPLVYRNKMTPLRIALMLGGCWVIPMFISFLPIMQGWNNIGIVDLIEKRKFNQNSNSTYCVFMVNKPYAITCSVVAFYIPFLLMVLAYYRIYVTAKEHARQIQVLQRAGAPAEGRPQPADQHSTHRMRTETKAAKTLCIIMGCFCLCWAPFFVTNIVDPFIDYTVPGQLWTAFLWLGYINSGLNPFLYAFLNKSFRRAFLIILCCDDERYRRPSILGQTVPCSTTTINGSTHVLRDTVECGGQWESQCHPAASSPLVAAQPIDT
Chain of Beta-2 adrenergic receptor (P07550 whole entry): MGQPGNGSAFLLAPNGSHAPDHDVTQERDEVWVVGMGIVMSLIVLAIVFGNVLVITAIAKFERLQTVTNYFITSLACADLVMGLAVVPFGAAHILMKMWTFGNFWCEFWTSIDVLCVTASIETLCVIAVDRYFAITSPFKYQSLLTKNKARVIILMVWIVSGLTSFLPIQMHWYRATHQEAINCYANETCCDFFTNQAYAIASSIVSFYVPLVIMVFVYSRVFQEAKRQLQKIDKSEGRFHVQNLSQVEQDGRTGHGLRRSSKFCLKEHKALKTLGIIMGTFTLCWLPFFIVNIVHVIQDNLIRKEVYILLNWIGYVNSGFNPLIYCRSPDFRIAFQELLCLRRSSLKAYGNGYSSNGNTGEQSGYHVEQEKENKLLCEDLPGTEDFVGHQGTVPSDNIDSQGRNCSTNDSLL
Chain of D(3) dopamine receptor (P35462 whole entry): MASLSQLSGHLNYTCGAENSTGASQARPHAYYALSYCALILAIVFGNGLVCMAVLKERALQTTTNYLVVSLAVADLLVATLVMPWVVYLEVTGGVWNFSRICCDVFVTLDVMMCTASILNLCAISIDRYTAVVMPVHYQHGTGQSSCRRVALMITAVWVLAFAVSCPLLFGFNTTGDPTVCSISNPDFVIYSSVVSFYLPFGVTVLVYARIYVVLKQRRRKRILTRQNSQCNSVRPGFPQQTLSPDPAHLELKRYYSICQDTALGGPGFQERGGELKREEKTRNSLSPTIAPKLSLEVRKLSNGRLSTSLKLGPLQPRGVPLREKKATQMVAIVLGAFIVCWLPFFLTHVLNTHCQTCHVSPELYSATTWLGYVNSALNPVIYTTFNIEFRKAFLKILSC
Chain of Beta-1 adrenergic receptor (P08588 whole entry): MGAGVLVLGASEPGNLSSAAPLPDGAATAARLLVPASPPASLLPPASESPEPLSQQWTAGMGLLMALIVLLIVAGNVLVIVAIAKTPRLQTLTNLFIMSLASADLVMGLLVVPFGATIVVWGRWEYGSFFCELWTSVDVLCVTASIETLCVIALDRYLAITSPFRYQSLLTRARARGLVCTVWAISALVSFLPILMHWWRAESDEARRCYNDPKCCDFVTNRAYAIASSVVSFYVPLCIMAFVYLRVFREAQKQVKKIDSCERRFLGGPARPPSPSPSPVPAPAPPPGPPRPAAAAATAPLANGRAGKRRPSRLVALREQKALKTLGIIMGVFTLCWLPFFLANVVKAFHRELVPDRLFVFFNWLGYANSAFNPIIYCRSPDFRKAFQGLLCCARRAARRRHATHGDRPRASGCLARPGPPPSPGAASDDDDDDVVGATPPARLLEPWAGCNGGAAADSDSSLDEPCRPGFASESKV
Chain of 5-hydroxytryptamine receptor 1E (P28566 whole entry): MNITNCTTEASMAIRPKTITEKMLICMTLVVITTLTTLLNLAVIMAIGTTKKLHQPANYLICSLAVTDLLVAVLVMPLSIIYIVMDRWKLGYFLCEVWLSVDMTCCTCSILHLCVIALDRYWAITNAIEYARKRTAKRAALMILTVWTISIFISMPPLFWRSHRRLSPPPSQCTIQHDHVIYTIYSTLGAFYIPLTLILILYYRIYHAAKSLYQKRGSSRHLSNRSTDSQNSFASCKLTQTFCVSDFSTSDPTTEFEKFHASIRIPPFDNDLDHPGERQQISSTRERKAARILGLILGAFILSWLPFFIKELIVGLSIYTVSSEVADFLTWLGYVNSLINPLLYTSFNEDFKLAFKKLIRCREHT
Chain of D(2) dopamine receptor (P14416 whole entry): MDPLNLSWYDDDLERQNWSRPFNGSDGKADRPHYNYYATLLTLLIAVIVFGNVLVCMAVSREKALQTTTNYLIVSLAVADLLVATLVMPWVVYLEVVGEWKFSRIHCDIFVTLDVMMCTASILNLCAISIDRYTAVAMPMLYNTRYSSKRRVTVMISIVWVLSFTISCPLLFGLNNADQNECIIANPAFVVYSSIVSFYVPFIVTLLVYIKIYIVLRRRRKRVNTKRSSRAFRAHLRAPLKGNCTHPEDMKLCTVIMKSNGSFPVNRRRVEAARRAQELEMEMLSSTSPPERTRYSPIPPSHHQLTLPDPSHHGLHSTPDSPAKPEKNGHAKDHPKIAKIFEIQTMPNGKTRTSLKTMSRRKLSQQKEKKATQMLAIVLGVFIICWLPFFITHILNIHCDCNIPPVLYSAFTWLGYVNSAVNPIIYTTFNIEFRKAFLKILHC
Chain of 5-hydroxytryptamine receptor 1D (P28221 whole entry): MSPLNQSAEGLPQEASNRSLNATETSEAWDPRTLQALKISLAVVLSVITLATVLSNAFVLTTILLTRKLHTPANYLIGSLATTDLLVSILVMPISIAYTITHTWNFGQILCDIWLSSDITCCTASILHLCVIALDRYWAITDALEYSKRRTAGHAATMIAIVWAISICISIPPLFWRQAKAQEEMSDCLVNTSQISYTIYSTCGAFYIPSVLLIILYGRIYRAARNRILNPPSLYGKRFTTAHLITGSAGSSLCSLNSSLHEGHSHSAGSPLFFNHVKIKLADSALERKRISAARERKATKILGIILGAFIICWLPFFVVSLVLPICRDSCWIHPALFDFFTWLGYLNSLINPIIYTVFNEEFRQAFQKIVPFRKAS
Chain of D(1A) dopamine receptor (Q61616 whole entry): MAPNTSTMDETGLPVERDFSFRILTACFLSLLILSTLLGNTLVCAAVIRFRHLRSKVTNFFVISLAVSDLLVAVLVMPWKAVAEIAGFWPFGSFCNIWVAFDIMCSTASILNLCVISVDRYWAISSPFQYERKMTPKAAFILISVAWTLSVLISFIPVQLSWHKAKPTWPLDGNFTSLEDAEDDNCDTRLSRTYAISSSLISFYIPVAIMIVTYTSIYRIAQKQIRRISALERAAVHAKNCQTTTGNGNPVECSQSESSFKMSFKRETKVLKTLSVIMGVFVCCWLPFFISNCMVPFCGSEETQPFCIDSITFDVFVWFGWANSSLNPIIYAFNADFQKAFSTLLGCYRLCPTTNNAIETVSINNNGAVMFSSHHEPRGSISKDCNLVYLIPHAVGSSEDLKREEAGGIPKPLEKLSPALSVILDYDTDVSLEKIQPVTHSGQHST

For `CCCCN1CCC(COC(=O)c2cccc3c2OCCO3)CC1`, half-maximal inhibition in [1] (IC50) was put at 6.31 nM.

For the compound `CCCCN1CCC(COC(=O)c2cccc3c2OCCCO3)CC1`, the IC50 (commonly the concentration that inhibits the measured activity by half) in [1] was 50.1 nM.

`CCCCN1CCC(CNC(=O)c2cc(Cl)c(N)cc2OC)CC1` had an IC50 in data set [1] of 10 nM. Against the preceding compound, the IC50 is about 5-fold lower.

In turn, `CCCCN1CCC(COC(=O)c2cccc3c2OCO3)CC1` showed an IC50 in data set [1] of 63.1 nM.

With `CCN(CC)CCOC(=O)c1cc(Cl)c(N)cc1OC`, in data set [1], the IC50 was 251 nM.

As to `CCCCN1CCC(COC(=O)c2cc(Cl)c(N)cc2OC)CC1`, the concentration for half-maximal inhibition (IC50) in data set [1] is 1 nM.

For the compound `CCCCN1CCC(COC(=O)c2cc(Cl)c(N)c3c2OCCO3)CC1`, the inhibitory constant (Ki) (commonly the dissociation constant of the complex between target and ligand, obtained from inhibition or displacement) in data set [2] is over 10000 nM; in data set [3] it was over 1000 nM; in data set [4], over 1000 nM; in data set [5], over 10000 nM; in [8] it was 126 nM; in data set [9], 79.4 nM. The inhibition constant Ki in [13] is over 1000 nM; in data set [14], over 1000 nM; in data set [15], over 1000 nM; on D(1A) dopamine receptor, over 1000 nM; on D(3) dopamine receptor, over 1000 nM; at D(2) dopamine receptor, over 10000 nM. In data set [16], the Ki is over 1000 nM. Besides, the entries for the “Log Ki” value in [6] and in [7] were -6.6 and -6.7, respectively. In addition, the logP (in general, a log measure of how a compound divides between an organic and an aqueous phase) in data set [10] was determined as 4.86. The pA2 (as a rule, a measure of antagonist potency on a negative log scale) in data set [11] is listed as 10.8. The pKa (as a rule, the negative logarithm of the acid dissociation constant) in [12] came to 10.4. The compound also showed a 50% inhibitory concentration (IC50) in [1] of 0.1 nM.

Compound `CN1[C@@H]2CC[C@H]1C[C@@H](OC(=O)c1c[nH]c3ccccc13)C2` [TROPISETRON] had an IC50 in data set [1] of 3160 nM.

The values are drawn from ChEMBL document CHEMBL1126562, “(1-Butyl-4-piperidinyl)methyl 8-amino-7-chloro-1,4-benzodioxane-5-carboxylate hydrochloride: a highly potent and selective 5-HT4 receptor antagonist derived from metoclopramide” (J Med Chem, 1993).
